According to ChEMBL document CHEMBL4725360, “Optimization of Acetazolamide-Based Scaffold as Potent Inhibitors of Vancomycin-Resistant Enterococcus” (J Med Chem, 2020):
In brackets after ≈: the same amount, converted by molar mass. Activity calls are given as the source filed them. No cut-off for these calls is given here.

How the values were obtained:
[1] = system: Enterococcus faecium; assay: Antibacterial activity against Enterococcus faecium HM965 incubated for 18 to 20 hrs under aerobic condition by CLSI protocol based broth microdilution assay; type: functional; details: time hrs 18-20
Method in brief: (§1)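 Broth microdilution per CLSI. Strains grown aerobically overnight on trypticase soy agar at 37 °C. Inoculum set to 0.5 McFarland, diluted in trypticase soy broth to about 5 × 10⁵ CFU/mL. Agents serially diluted, plates incubated aerobically at 37 °C for 18–20 h. MIC is the lowest concentration with no visible growth. Compound stocks 10 mg/mL in DMSO.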

[2] = system: Enterococcus faecium; assay: Antibacterial activity against Enterococcus faecium HM968 incubated for 18 to 20 hrs under aerobic condition by CLSI protocol based broth microdilution assay; type: functional; details: time hrs 18-20; method in brief: as §1
[3] = system: Enterococcus faecium; assay: Antibacterial activity against Enterococcus faecium NR-28978 incubated for 18 to 20 hrs under aerobic condition by CLSI protocol based broth microdilution assay; type: functional; details: time hrs 18-20; method in brief: as §1
[4] = system: Enterococcus faecium; assay: Antibacterial activity against Enterococcus faecium NR-31903 incubated for 18 to 20 hrs under aerobic condition by CLSI protocol based broth microdilution assay; type: functional; details: time hrs 18-20; method in brief: as §1
[5] = system: Enterococcus faecium; assay: Antibacterial activity against Enterococcus faecium NR-32065 incubated for 18 to 20 hrs under aerobic condition by CLSI protocol based broth microdilution assay; type: functional; details: time hrs 18-20; method in brief: as §1
[6] = system: Enterococcus faecium; assay: Antibacterial activity against Enterococcus faecium NR-31914 incubated for 18 to 20 hrs under aerobic condition by CLSI protocol based broth microdilution assay; type: functional; details: time hrs 18-20; method in brief: as §1
[7] = system: Enterococcus faecium; assay: Antibacterial activity against Enterococcus faecium NR-31916 incubated for 18 to 20 hrs under aerobic condition by CLSI protocol based broth microdilution assay; type: functional; details: time hrs 18-20; method in brief: as §1
[8] = system: Enterococcus faecium; assay: Antibacterial activity against Enterococcus faecium NR-32052 incubated for 18 to 20 hrs under aerobic condition by CLSI protocol based broth microdilution assay; type: functional; details: time hrs 18-20; method in brief: as §1
[9] = system: Enterococcus faecium; assay: Antibacterial activity against Enterococcus faecium NR-31971 incubated for 18 to 20 hrs under aerobic condition by CLSI protocol based broth microdilution assay; type: functional; details: time hrs 18-20; method in brief: as §1
[10] = system: Enterococcus faecalis; assay: Antibacterial activity against Enterococcus faecalis HM-335 incubated for 18 to 20 hrs under aerobic condition by CLSI protocol based broth microdilution assay; type: functional; details: time hrs 18-20; method in brief: as §1
[11] = system: Enterococcus faecalis; assay: Antibacterial activity against Enterococcus faecalis HM-334 incubated for 18 to 20 hrs under aerobic condition by CLSI protocol based broth microdilution assay; type: functional; details: time hrs 18-20; method in brief: as §1
[12] = system: Caco-2; assay: Cytotoxicity against human Caco2 cells at 128 ug/ml incubated for 2 hrs by MTS assay; type: cell-based; details: caco-2, 2 h, dose 128 µg/ml
Method in brief: (§2)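 Caco-2 cells maintained in DMEM with 10% FBS, non-essential amino acids and penicillin-streptomycin at 37 °C, 5% CO₂. Compound exposure for 2 h in serum-free medium at several concentrations; DMSO-matched controls. Viability expressed relative to DMSO controls (mean ± SD), and CC₅₀ derived.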

[13] = Cytotoxicity against human Caco2 cells incubated for 2 hrs by MTS assay; type: cell-based; details: Caco-2 cells; method in brief: as §2
[14] = system: Enterococcus faecium; assay: Inhibition of carbonic anhydrase in Enterococcus faecium ATCC 700221 assessed as antibacterial activity incubated for 18 to 20 hrs in presence of ambient air by CLSI protocol based broth microdilution assay; details: time hrs 18-20
Method in brief: (§3)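 CLSI broth microdilution: inoculum about 5 × 10⁵ CFU/mL in trypticase soy broth with serial dilutions of agents. Paired plates incubated at 37 °C for 18–20 h, one set in ambient air ("normal"), the other under 5% CO₂. MIC is the lowest concentration completely inhibiting visible growth.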

[15] = system: Enterococcus faecium; assay: Inhibition of carbonic anhydrase in Enterococcus faecium ATCC 700221 assessed as antibacterial activity incubated for 18 to 20 hrs in presence of 5% CO2 by CLSI protocol based broth microdilution assay; details: time hrs 18-20; method in brief: as §3
[16] = system: Enterococcus faecium; assay: Bacteriostatic activity against Enterococcus faecium ATCC 700221 assessed as reduction in bacterial burden at 5 times MIC preincubated for 24 hrs followed by replating on soya agar plates and measured after 16 hrs by time-kill assay; type: functional, organism-based
Method in brief: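 E. faecium ATCC 700221 overnight culture diluted in trypticase soy broth to 3.5 × 10⁶ CFU/mL. […] Samples taken at 2, 4, 6, 8, 12 and 24 h, diluted in PBS and plated on trypticase soy agar. Colonies counted after 16 h at 37 °C. Detection limit 100 CFU/mL. Two-way ANOVA with Dunnett's test.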

[17] = Aqueous solubility of compound in pH 7.4 PBS measured at 24 hrs by HPLC analysis; type: physicochemical; details: buffer, pH 7.4, 24 h
Method in brief: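 HPLC principal-peak area of the buffer sample compared with a 200 μM calibration standard in methanol/water 60/40.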

[18] = Apparent permeability across apical to basolateral side in human Caco2 cells; type: ADME, cell-based; details: caco-2
Method in brief: (§4)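 Bi-directional Caco-2 monolayer permeability, run at Eurofins: donor at pH 6.5, receiver at pH 7.4, both A→B and B→A. Papp derived from receiver concentration at the end point, incubation time, monolayer area and mid-point donor concentration. Concentrations taken as peak areas.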

[19] = Apparent permeability across basolateral to apical side in human Caco2 cells; type: ADME, cell-based; details: caco-2; method in brief: as §4
[20] = Metabolic stability in human liver microsomes assessed as compound remaining measured after 60 mins; type: ADME, Microsome; details: 1 h
Method in brief: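 Human liver microsomes at 0.1 mg/mL, 37 °C. Percent parent remaining at 60 min, mean of 2 replicates.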

[21] = Half life in human liver microsomes after 60 mins; type: ADME, Microsome; details: 1 h
[22] = system: Enterococcus faecium; assay: Antibacterial activity against Enterococcus faecium NR-31972 incubated for 18 to 20 hrs under aerobic condition by CLSI protocol based broth microdilution assay; type: functional; details: time hrs 18-20; method in brief: as §1
[23] = system: Enterococcus faecium; assay: Antibacterial activity against Enterococcus faecium ATCC 700221 by CLSI protocol based assay; type: functional; method in brief: as §1

Compound: NS(=O)(=O)c1nnc(NC(=O)CN2CCOCC2)s1
- MIC [1]: 1 µg/mL (≈ 3.25 µM)
- MIC [2]: 1 µg/mL (≈ 3.25 µM)
- MIC [3]: 2 µg/mL (≈ 6.51 µM)
- MIC [4]: 2 µg/mL (≈ 6.51 µM)
- MIC [5]: 2 µg/mL (≈ 6.51 µM)
- MIC [6]: 2 µg/mL (≈ 6.51 µM)
- MIC [7]: 1 µg/mL (≈ 3.25 µM)
- MIC [8]: 1 µg/mL (≈ 3.25 µM)
- MIC [9]: 2 µg/mL (≈ 6.51 µM)
- MIC [10]: 0.5 µg/mL (≈ 1.63 µM)
- MIC [11]: 4 µg/mL (≈ 13 µM)
- Activity [12]: Non-Toxic
- CC50 at 2 h [13]: > 128 µg/mL
- inhibition [14]: Active
- inhibition [15]: inactive
- Activity [16]: Active
- solubility [17]: 126.6 µM (≈ 38.9 µg/mL)
- Papp [18]: < 0.17 10^-6 cm/s
- Papp [19]: < 0.17 10^-6 cm/s
- Stabilty [20]: 86%
- t1/2 [21]: 4.95 h
- MIC [22]: 4 µg/mL (≈ 13 µM)

Compound: CC(=O)/N=c1/sc(S(N)(=O)=O)nn1C [METHAZOLAMIDE]
- MIC [23]: 4 µg/mL (≈ 16.9 µM)
